Reference: ChEMBL document CHEMBL1139474, “Cellular apoptosis and cytotoxicity of phenolic compounds: a quantitative structure-activity relationship study” (J Med Chem, 2005)

How the values were obtained:
[1] = tested on: L1210; assay: Activity against caspase-mediated apoptosis in mouse L1210 cells at 0.1 mM; type: functional
[2] = tested on: L1210; assay: Activity against caspase-mediated apoptosis in mouse L1210 cells; type: functional
[3] = tested on: L1210; assay: Cytotoxicity against mouse L1210 cells; settings: mouse, l1210
[4] = tested on: HL-60; assay: Cytotoxicity against human HL60 cells; type: cell-based
How it was run: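 HL-60 cells grown at 37 °C in RPMI with L-glutamine and 10% FBS, then seeded at (2–5) × 10⁴ cells/mL, in duplicate, at eight or more concentrations. Compounds were diluted in unsupplemented RPMI and added 1:10. After 48 h of continuous exposure, CyQUANT GR nucleic-acid dye fluorescence was read (ex 485/em 530 nm). IC50 is the concentration giving 50% lower fluorescence than controls, taken from the dose-response curve.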

[5] = tested on: CCRF-CEM; assay: Cytotoxicity against human CCRF-CEM cells
[6] = Cytotoxicity against human CEM/VLB cells

SMILES | Activity [1] [%] | log(1/ID50) [2] | log(1/ID50) [3] | further results
Cc1cccc(O)c1 [METACRESOL] | <15 | 0.45 | 3.54 | 
Oc1ccccc1Cl [2-CHLOROPHENOL] | <15 |  | 3.22 | 
Cc1cccc(C(C)(C)C)c1O |  |  | 3.73 | 
Oc1cccc(Br)c1 | <15 | 1 | 3.82 | 
CC(C)c1ccccc1O | <15 | 2.38 | 3.5 | 
COc1ccccc1O.Cl [GUAIACOL HYDROCHLORIDE] | <15 |  | 3.78 | 
C[C@]12CC[C@@H]3c4ccc(O)cc4CC[C@H]3[C@@H]1CC[C@@H]2O [ESTRADIOL] |  |  |  | log(1/ID50) [4]: 3.6
Cc1ccc(O)c(C)c1 |  |  | 3.04 | 
N#Cc1ccccc1O | <15 |  | 3.3 | 
CC(C)(C)c1ccc(O)cc1 | <15 |  |  | 
OCc1ccccc1O [SALICYL ALCOHOL] | <15 |  | 2.7 | 
CSc1ccccc1O | <15 |  | 3.7 | 
Oc1cccc(O)c1 [RESORCINOL] | <15 | 0.79 | 3.46 | 
Cl.Nc1cccc(O)c1 [3-AMINOPHENOL HYDROCHLORIDE] | <15 |  | 4.11 | 
CCc1ccccc1O | <15 | 2.11 |  | 
CC(C)(C)c1cccc(C(C)(C)C)c1O |  | 1.9 | 3.85 | 
CC(C)(C)c1cc(CO)cc(C(C)(C)C)c1O |  | 2.39 | 3.88 | 
N#Cc1cccc(O)c1 | <15 | 1.11 | 3.11 | 
Oc1ccccc1O [CATECHOL] | <15 |  | 3.75 | 
C[C@]12CCc3c(ccc4cc(O)ccc34)[C@@H]1CCC2=O [EQUILENIN] |  |  |  | log(1/ID50) [4]: 3.9
CC(=O)Nc1ccc(O)cc1 [ACETAMINOPHEN] | <15 |  | 3.73 | 
Oc1cccc(F)c1 | <15 | 0.82 | 3.46 | 
CCOc1ccccc1O [1-hydroxy-2-ethoxybenzene] | <15 |  | 3.25 | 
COc1cc(NC(C)=O)cc(OC)c1O |  | 2.5 | 3.99 | 
Oc1cccc(Cl)c1 | <15 |  |  | 

SMILES | Activity [1] [%] | log(1/ID50) [2] | log(1/ID50) [3] | further results
Oc1ccccc1Br | <15 |  | 3.44 | 
CC(C)c1cccc(C(C)C)c1O [PROPOFOL] |  |  | 3.25 | 
Oc1ccc(F)cc1 | <15 |  | 3.83 | 
CCc1cc(C(C)(C)C)c(O)c(C(C)(C)C)c1 |  | 2.43 | 3.91 | 
COc1cccc(OC)c1O [SYRINGOL] |  | 2.7 | 3.86 | 
COc1cccc(O)c1 [1-hydroxy-3-methoxybenzene] | <15 | 1.31 | 3.71 | 
CC(C)(c1ccc(O)cc1)c1ccc(O)cc1 [BISPHENOL A] | <15 |  |  | log(1/ID50) [5]: 4.18; log(1/ID50) [6]: 3.96
CCCCCCCCCc1ccc(O)cc1 [4-NONYLPHENOL] | <15 |  | 4.75 | 
CC(C)(C)c1cc(C(C)(C)C)c(O)c(C(C)(C)C)c1 |  | 2.1 | 5.05 | 
CC(=O)Oc1cc(C(C)(C)C)c(O)c(C(C)(C)C)c1 |  | 2.8 | 4.35 | 
CC(=O)c1ccc(O)c(C)c1 |  |  | 3.14 | 
CCc1cccc(CC)c1O |  |  | 3.26 | 
Cc1cc(C)c(O)c(C)c1 |  |  | 3.2 | 
Nc1cc([N+](=O)[O-])ccc1O [2-AMINO-4-NITROPHENOL] |  | 2.46 |  | 
COc1ccc(O)c(C)c1 |  |  | 3.39 | 
O=[N+]([O-])c1ccc(O)cc1 [P-NITROPHENOL] | <15 | 1 | 3.45 | log(1/ID50) [5]: 3.28; log(1/ID50) [6]: 3.36
CC(C)(C)c1ccc(O)cc1.Cl | <15 |  |  | 
CCCc1ccccc1O | <15 | 2.16 | 3.49 | 
Oc1ccccc1I | <15 | 2.38 | 3.95 | 
COc1cc(OC)c(O)c(OC)c1 |  | 2.2 |  | 
Cc1ccccc1O [ORTHOCRESOL] | <15 | 1.87 | 3.52 | 
N#Cc1ccc(O)cc1 [4-CYANOPHENOL] | <15 | 0.1 | 3.44 | 
CC(C)(C)c1cc(C#N)cc(C(C)(C)C)c1O |  | 2.88 | 4.68 | 
Oc1ccccc1F | <15 |  | 3.2 | 
CC(=O)c1cc(C(C)(C)C)c(O)c(C(C)(C)C)c1 |  | 2.41 | 3.94 | 

SMILES | Activity [1] [%] | log(1/ID50) [2] | log(1/ID50) [3] | further results
CC(C)(C)c1ccccc1O | <15 | 2.42 | 4 | 
CC(C)Cc1ccccc1O | <15 |  | 3.9 | 
CCCCCc1ccc(O)cc1 | <15 |  | 4.47 | 
Oc1ccc(Cl)cc1 [PARACHLOROPHENOL] | <15 |  | 4.29 | log(1/ID50) [5]: 3.45; log(1/ID50) [6]: 3.89
CN(C)c1cccc(O)c1 | <15 |  | 4.11 | 
Oc1ccc(Br)cc1 | <15 |  |  | 
Cc1cccc(C)c1O |  |  | 3.02 | 
CC(=O)c1ccc(O)cc1 [4-HYDROXYACETOPHENONE] | <15 | 0.03 |  | 
CCCCc1ccc(O)cc1 | <15 |  | 4.33 | 
CCCCc1ccc(O)cc1.Cl | <15 |  |  | log(1/ID50) [4]: 3.52
NS(=O)(=O)c1ccc(O)cc1 | <15 |  | 2.5 | log(1/ID50) [5]: 2.31; log(1/ID50) [6]: 2.11
CC(=O)Nc1cccc(O)c1 [METACETAMOL] | <15 | 1.1 | 2.65 | 
Oc1ccc(O)cc1 [HYDROQUINONE] | <15 |  | 4.59 | 
NC(=O)c1ccc(O)cc1 | <15 |  | 2.48 | log(1/ID50) [5]: 2.23; log(1/ID50) [6]: 2.38
Oc1ccccc1C(F)(F)F | <15 |  | 3.22 | 
Cc1cc([N+](=O)[O-])ccc1O |  |  | 3.49 | 
CCCCCCOc1ccc(O)cc1 | <15 |  | 5.5 | log(1/ID50) [5]: 5.34; log(1/ID50) [6]: 5.37
NC(=O)Nc1ccccc1O | <15 |  | 3.5 | 
CC(C)(C)c1ccc(O)c(C(C)(C)C)c1 |  |  | 4.24 | 
Cc1cc(Br)ccc1O |  |  | 3.46 | 
Oc1ccc(I)cc1 | <15 |  | 3.86 | log(1/ID50) [5]: 4.29; log(1/ID50) [6]: 3.86
COc1cc(C)cc(OC)c1O |  | 2.4 | 2.89 | 
O=[N+]([O-])c1cccc(O)c1 [3-NITRO-PHENOL] | <15 | 0.79 | 3.48 | 
CC(C)(C)c1cc([N+](=O)[O-])cc(C(C)(C)C)c1O |  | 2.49 | 4.9 | 
COCc1cc(C(C)(C)C)c(O)c(C(C)(C)C)c1 |  | 2.9 | 3.93 | 

SMILES | Activity [1] [%] | log(1/ID50) [2] | log(1/ID50) [3] | further results
Cc1ccc(O)c(N)c1 |  | 2.09 |  | 
COc1cc(/C=C/C=O)cc(OC)c1O |  | 2.6 | 4.25 | 
CCc1cccc(O)c1 | <15 |  | 3.71 | 
COc1cc(N)cc(OC)c1O |  | 3.1 | 5.52 | 
CCCCOc1ccc(O)cc1 | <15 | 0.14 | 5.2 | 
CC(C)(C)c1cc(O)cc(C(C)(C)C)c1O |  | 2.5 | 4.16 | 
O=Cc1ccc(O)cc1 [4-HYDROXYBENZALDEHYDE] | <15 |  | 3.08 | 
CC/C(=C(/CC)c1ccc(O)cc1)c1ccc(O)cc1 [DIETHYLSTILBESTROL] |  |  |  | log(1/ID50) [4]: 4
COc1ccccc1O [GUAIACOL] | <15 | 2.41 |  | 
CCCCCCCc1ccc(O)cc1 | <15 |  | 4.49 | 
CC(C)(C)c1cccc(O)c1 | <15 |  | 3.88 | 
Cc1cc(F)ccc1O |  |  | 3.09 | 
O=[N+]([O-])c1ccccc1O [NITROPHENOLATE] | <15 |  | 3.34 | 
COc1cc(C(C)(C)C)c(O)c(C(C)(C)C)c1 |  | 2.87 | 3.71 | 
Cc1ccc(O)c(O)c1 |  |  | 5.03 | 
COc1cc(C(C)=O)cc(OC)c1O [ACETOSYRINGONE] |  | 2.8 | 3.06 | 
COc1cc(C=O)cc(OC)c1O [SYRINGALDEHYDE] |  | 2.9 | 3.1 | 
Nc1ccccc1O [QUESTIOMYCIN B] | <15 | 2.29 | 5.16 | 
CC(C)(C)c1cc(C=O)cc(C(C)(C)C)c1O |  | 2.49 | 4.06 | 
CCCc1ccc(O)cc1 | <15 |  | 4.04 | log(1/ID50) [5]: 3.72; log(1/ID50) [6]: 3.73
Nc1cccc(O)c1 [3-AMINOPHENOL] | <15 | 1.25 |  | 
Cc1ccc(O)c(C(C)(C)C)c1 |  |  | 3.8 | 
CCc1ccc(O)c(C(C)(C)C)c1 |  |  | 3.8 | 
